Measurements reported in ChEMBL document CHEMBL2346641, “Discovery of disubstituted piperidines and homopiperidines as potent dual NK1 receptor antagonists-serotonin reuptake transporter inhibitors for the treatment of depression” (Bioorg Med Chem, 2013).
Calls of active or inactive are those of the source.

What was measured:
[1] = target: T1, 5-hydroxytryptamine receptor 2B (Homo sapiens, UniProt P41595); experiment: Inhibition of 5HT2B receptor (unknown origin)
[2] = tested on: Gerbillinae; experiment: Antidepressant activity in gerbil assessed as decrease in immobility time at 10 to 30 mg/kg, ip administered for 30 mins prior to testing measured for 6 mins by forced swimming test; assay type: functional, organism-based
[3] = Ratio of drug level in brain to serum in gerbil at 10 mg/kg, ip after 36 mins; assay type: ADME, organism-based; set-up: dose 10 mg/kg, route intraperitoneal; details: gerbillinae
In short: (§1)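 Gerbils given single IP dose in 100% PEG-400 (0.1–30 mg/kg); brain and serum sampled 36 min post-dose, matching the interval from dosing to end of forced swim test. Drug concentrations (nM) measured in each matrix and brain-to-serum ratio calculated; mean of n = 3 with SD.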

[4] = Drug uptake in gerbil brain at 10 mg/kg, ip after 36 mins; assay type: ADME, organism-based; set-up: dose 10 mg/kg, route intraperitoneal; details: gerbillinae, read-out: Drug uptake
In short: (§2)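 Gerbils given IP doses as a solution in 100% PEG-400. Brain and serum sampled 36 min post-injection, covering the time from dosing to the end of the behavioral test. Values are means (n = 3) with SD.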

[5] = Drug uptake in gerbil brain at 30 mg/kg, ip after 36 mins; assay type: ADME, organism-based; set-up: dose 30 mg/kg, route intraperitoneal; details: gerbillinae, read-out: Drug uptake; in short: as §2
[6] = tested on: Gerbillinae; experiment: Antidepressant activity in gerbil assessed as decrease in immobility time at 0.1 mg/kg, ip administered for 30 mins prior to testing measured for 6 mins by forced swimming test relative to vehicle-treated control; assay type: functional, organism-based; set-up: dose 0.1 mg/kg
[7] = Ratio of drug level in brain to serum in gerbil at 0.1 mg/kg, ip after 36 mins; assay type: ADME, organism-based; set-up: dose 0.1 mg/kg, route intraperitoneal; details: gerbillinae; in short: as §1
[8] = target: T2, Sodium-dependent noradrenaline transporter (Homo sapiens, UniProt P23975); experiment: Inhibition of NET (unknown origin) at 10 uM
T2 sequence (P23975 whole entry): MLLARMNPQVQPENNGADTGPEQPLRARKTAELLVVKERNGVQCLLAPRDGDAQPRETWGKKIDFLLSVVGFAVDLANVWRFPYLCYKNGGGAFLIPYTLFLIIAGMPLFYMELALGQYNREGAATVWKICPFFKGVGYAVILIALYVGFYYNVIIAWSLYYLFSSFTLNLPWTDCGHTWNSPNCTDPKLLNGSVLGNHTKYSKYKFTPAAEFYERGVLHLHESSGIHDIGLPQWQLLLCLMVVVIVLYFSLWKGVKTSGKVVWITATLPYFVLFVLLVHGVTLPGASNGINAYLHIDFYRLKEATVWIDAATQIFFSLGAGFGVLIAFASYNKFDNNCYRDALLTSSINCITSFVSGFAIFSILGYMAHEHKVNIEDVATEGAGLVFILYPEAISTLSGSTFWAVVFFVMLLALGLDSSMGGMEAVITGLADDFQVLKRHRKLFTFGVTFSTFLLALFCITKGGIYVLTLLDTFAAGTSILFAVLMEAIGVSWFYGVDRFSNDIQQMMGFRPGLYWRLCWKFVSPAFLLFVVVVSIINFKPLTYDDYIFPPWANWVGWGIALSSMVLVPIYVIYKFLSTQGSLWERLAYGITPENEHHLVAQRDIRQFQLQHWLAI
In short: (§3)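 Screened at 10 µM in a commercial panel of over 70 receptors. Significance threshold set at ≥50% inhibition.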

[9] = target: Sodium-dependent serotonin transporter (Homo sapiens, UniProt P31645); assay type: cell-based, HEK293
Chain of Sodium-dependent serotonin transporter (P31645 whole entry): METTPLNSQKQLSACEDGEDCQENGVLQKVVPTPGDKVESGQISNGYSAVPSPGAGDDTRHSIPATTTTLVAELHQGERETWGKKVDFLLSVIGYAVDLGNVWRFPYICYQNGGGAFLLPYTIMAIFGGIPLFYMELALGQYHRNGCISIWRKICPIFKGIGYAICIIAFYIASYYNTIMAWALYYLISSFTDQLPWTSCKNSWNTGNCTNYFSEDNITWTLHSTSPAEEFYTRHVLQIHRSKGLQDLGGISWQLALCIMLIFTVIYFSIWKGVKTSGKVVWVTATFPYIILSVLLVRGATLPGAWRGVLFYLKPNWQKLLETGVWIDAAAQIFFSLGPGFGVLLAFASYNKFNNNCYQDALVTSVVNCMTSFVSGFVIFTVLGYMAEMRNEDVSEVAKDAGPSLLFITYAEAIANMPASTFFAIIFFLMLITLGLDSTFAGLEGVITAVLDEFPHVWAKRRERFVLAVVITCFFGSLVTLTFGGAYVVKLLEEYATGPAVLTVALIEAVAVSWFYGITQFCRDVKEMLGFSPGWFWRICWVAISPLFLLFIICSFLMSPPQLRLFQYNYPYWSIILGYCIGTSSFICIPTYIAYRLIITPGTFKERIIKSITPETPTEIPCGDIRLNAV

[10] = tested on: Gerbillinae; experiment: Antidepressant activity in gerbil assessed as decrease in immobility time at 0.3 to 3 mg/kg, ip administered for 30 mins prior to testing measured for 6 mins by forced swimming test; assay type: functional, organism-based
[11] = organism: Homo sapiens; experiment: Inhibition of Ca2+ channel (unknown origin) at 10 uM; in short: as §3
[12] = target: T1, 5-hydroxytryptamine receptor 2B; details: 10 uM
[13] = Ratio of drug level in brain to serum in gerbil at 0.3 mg/kg, ip after 36 mins; assay type: ADME, organism-based; set-up: dose 0.3 mg/kg, route intraperitoneal; details: gerbillinae; in short: as §1
[14] = target: T3, Substance-K receptor (Homo sapiens, UniProt P21452); experiment: Inhibition of NK2 receptor (unknown origin)
T3 sequence (P21452 whole entry): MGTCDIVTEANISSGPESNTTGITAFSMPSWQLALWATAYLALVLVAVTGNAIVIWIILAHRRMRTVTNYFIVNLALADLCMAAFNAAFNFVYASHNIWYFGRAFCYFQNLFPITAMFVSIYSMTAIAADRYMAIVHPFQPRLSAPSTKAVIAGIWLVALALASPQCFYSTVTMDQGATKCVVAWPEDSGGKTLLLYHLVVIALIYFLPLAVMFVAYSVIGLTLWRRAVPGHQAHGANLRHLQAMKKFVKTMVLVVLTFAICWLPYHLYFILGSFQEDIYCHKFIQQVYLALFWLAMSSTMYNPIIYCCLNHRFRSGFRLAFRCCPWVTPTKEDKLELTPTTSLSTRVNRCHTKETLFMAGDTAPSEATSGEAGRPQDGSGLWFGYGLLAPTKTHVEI

[15] = target: T4, 5-hydroxytryptamine receptor 2C (Homo sapiens, UniProt P28335); experiment: Inhibition of 5HT2C receptor (unknown origin)
T4 sequence (P28335 whole entry): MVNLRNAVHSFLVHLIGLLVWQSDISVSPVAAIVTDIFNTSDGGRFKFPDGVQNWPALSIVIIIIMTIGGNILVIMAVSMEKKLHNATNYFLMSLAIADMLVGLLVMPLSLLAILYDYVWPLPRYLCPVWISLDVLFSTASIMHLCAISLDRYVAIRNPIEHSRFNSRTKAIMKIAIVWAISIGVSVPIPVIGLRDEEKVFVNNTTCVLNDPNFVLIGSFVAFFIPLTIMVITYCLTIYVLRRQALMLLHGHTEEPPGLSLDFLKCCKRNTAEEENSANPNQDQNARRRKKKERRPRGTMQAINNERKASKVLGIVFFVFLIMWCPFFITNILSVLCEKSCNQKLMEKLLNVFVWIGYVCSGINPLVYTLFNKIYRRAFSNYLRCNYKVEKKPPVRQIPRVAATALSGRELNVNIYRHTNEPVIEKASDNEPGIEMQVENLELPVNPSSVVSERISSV

[16] = target: T5, 5-hydroxytryptamine receptor 1A (Homo sapiens, UniProt P08908); experiment: Inhibition of 5HT1A receptor (unknown origin)
T5 sequence (P08908 whole entry): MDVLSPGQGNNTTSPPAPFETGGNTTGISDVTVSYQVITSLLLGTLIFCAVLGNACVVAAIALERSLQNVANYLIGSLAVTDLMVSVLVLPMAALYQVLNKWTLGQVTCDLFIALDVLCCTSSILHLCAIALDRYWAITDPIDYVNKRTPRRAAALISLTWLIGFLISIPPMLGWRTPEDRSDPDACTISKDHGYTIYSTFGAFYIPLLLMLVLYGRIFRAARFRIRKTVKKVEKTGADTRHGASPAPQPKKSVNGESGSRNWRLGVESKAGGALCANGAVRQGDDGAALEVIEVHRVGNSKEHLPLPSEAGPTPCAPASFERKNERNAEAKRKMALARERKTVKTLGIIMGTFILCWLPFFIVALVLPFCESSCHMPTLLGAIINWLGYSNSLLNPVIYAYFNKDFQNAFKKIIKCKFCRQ

[17] = Drug uptake in gerbil brain at 0.1 mg/kg, ip after 36 mins; assay type: ADME, organism-based; set-up: dose 0.1 mg/kg, route intraperitoneal; details: gerbillinae, read-out: Drug uptake; in short: as §2
[18] = Ratio of drug level in brain to serum in gerbil at 1 mg/kg, ip after 36 mins; assay type: ADME, organism-based; set-up: dose 1 mg/kg, route intraperitoneal; details: gerbillinae; in short: as §1
[19] = tested on: Gerbillinae; experiment: Toxicity in gerbil assessed as behavioral change measuring spontaneous locomotor activity at 0.1 to 1 mg/kg, ip after 30 mins relative to vehicle-treated control; assay type: organism-based; set-up: dose 0.1-1 mg/kg, route intraperitoneal; details: in vivo, 0.5 h
[20] = target: T2, Sodium-dependent noradrenaline transporter; experiment: Inhibition of NET (unknown origin)
[21] = Binding affinity to gerbil NK1 receptor; set-up: species or system Gerbillinae
[22] = Drug uptake in gerbil serum at 0.1 mg/kg, ip after 36 mins; assay type: ADME, organism-based; set-up: dose 0.1 mg/kg, route intraperitoneal; details: gerbillinae, read-out: Drug uptake; in short: as §2
[23] = Drug uptake in gerbil brain at 3 mg/kg, ip after 36 mins; assay type: ADME, organism-based; set-up: dose 3 mg/kg, route intraperitoneal; details: gerbillinae, read-out: Drug uptake; in short: as §2
[24] = Drug uptake in gerbil serum at 30 mg/kg, ip after 36 mins; assay type: ADME, organism-based; set-up: dose 30 mg/kg, route intraperitoneal; details: gerbillinae, read-out: Drug uptake; in short: as §2
[25] = target: Histamine H2 receptor (Homo sapiens) (UniProt P25021); experiment: Inhibition of histamine H2 receptor (unknown origin) at 10 uM; in short: as §3
Chain of Histamine H2 receptor (Homo sapiens) (P25021 whole entry): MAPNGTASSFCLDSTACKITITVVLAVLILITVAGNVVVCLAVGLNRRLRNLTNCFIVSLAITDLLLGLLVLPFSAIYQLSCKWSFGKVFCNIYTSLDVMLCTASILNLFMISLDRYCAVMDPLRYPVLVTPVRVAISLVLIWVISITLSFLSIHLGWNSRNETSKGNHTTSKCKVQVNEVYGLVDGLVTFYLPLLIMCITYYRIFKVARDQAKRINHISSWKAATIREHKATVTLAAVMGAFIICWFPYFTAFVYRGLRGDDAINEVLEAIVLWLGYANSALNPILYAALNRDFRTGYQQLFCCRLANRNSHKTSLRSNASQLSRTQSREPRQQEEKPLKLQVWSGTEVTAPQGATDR

[26] = target: 5-hydroxytryptamine receptor 1B (Homo sapiens, UniProt P28222); experiment: Inhibition of 5HT1B receptor (unknown origin)
Chain of 5-hydroxytryptamine receptor 1B (P28222 whole entry): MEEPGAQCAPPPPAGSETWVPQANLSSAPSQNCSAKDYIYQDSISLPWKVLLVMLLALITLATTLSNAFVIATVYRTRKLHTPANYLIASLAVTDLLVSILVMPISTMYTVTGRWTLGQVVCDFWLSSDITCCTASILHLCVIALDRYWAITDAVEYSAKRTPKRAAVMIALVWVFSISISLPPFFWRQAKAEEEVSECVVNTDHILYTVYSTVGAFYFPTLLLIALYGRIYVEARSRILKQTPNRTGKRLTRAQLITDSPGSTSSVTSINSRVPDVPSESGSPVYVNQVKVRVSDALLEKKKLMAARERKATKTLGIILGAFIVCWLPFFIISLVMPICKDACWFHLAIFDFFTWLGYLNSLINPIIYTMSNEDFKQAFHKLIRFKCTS

[27] = target: Histamine H1 receptor (Homo sapiens) (UniProt P35367); experiment: Inhibition of histamine H1 receptor (unknown origin) at 10 uM; in short: as §3
Chain of Histamine H1 receptor (Homo sapiens) (P35367 whole entry): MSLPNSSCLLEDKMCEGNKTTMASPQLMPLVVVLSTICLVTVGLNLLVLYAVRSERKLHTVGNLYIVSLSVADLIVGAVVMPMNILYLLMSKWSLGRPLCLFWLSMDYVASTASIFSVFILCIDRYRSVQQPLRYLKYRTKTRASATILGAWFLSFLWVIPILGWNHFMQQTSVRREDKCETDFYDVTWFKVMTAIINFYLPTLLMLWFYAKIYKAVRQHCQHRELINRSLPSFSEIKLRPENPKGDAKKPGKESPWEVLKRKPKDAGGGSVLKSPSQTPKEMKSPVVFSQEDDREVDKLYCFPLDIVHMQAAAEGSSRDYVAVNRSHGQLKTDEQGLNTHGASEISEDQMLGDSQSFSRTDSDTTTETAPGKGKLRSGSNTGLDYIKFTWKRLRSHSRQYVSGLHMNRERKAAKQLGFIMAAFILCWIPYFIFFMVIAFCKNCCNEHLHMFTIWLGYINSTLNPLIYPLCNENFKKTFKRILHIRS

[28] = organism: Homo sapiens; experiment: Inhibition of Na+ channel (unknown origin) at 10 uM; in short: as §3

T1 sequence (P41595 whole entry): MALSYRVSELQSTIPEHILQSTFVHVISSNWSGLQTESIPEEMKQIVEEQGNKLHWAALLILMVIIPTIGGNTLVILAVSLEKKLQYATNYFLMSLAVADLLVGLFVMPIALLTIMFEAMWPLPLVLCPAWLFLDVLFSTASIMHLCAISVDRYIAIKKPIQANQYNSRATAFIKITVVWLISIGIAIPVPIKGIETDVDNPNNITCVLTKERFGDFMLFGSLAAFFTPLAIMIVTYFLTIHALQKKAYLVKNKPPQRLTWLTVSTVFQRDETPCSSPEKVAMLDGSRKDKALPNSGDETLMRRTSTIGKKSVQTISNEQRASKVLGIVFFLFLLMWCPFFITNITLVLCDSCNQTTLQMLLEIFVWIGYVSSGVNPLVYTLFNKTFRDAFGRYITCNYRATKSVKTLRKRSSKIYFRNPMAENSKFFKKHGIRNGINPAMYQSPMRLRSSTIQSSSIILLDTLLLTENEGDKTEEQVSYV

- IC50 [1]: > 1000 nM
- Kp at 0.6 h [3]: 5.2
- concentration at 0.6 h [4]: 4300 nM
- concentration at 0.6 h [5]: 7300 nM
- Kp at 0.6 h [7]: 2.3
- inhibition [8]: Active
- IC50 [9]: 1 nM
- inhibition [11]: Active
- inhibition [12]: Active
- Kp at 0.6 h [13]: 3.2
- IC50 [14]: > 1000 nM
- IC50 [15]: > 1000 nM
- IC50 [16]: > 1000 nM
- concentration at 0.6 h [17]: 8.8 nM
- Kp at 0.6 h [18]: 3.2
- IC50 [20]: > 1000 nM
- IC50 [21]: 2 nM
- concentration at 0.6 h [22]: 3.6 nM
- concentration at 0.6 h [23]: 880 nM
- concentration at 0.6 h [24]: 2300 nM
- inhibition [25]: Active
- IC50 [26]: > 1000 nM
- inhibition [27]: Active
- inhibition [28]: Active
SMILES: FC(F)(F)c1cc(COCC2(c3ccccc3)CCNCC2)cc(C(F)(F)F)c1
- Activity [2]: inactive
- Activity [6]: inactive
- Activity [10]: Active
- Activity [19]: Non-toxic
